The source made the active and inactive calls. No cut-off for these calls is given here.
How the values were obtained:
[1] = test system: HT-29; test: Induction of cell cycle arrest in human HT-29 cells assessed as accumulation of cells at subG1 phase at 4 uM incubated for 24 hrs by RNase/PI staining based flow cytometry analysis (reference value: 1.798%); assay type: functional
[2] = test system: HT-29; test: Induction of mitochondrial ROS generation in human HT-29 cells at 4 uM by MitoSOX red dye based flow cytometry analysis; assay type: functional, cell-based
How it was run: (§1)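 Mitochondrial superoxide in HT-29 cells was read with the mitochondria-localizing MitoSOX Red probe after treatment at 1, 2 or 4 μM. Flow cytometry histograms were acquired on 10,000 cells, and results were expressed as mean fluorescence intensity. Versus control, significance was tested by one-way ANOVA with Tukey's post hoc test.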

[3] = test system: HT-29; test: Downregulation of beta-catenin protein expression in human HT-29 cells at 4 uM by immunostaining based confocal microscopic analysis; assay type: functional, cell-based
[4] = molecular target: Glycogen synthase kinase-3 beta (Homo sapiens) (UniProt P49841); test: Inhibition of GSK3beta phosphorylation in human HT-29 cells at 4 uM incubated for 72 hrs by Western blot analysis; assay type: cell-based
[5] = test system: HT-29; test: Inhibition of beta-actin protein expression in human HT-29 cells at 4 uM incubated for 72 hrs by Western blot analysis; assay type: functional, cell-based
[6] = test system: HT-29; test: Inhibition of pan-AKT protein expression in human HT-29 cells at 4 uM incubated for 72 hrs by Western blot analysis; assay type: functional, cell-based
[7] = test system: HT-29; test: Induction of cell cycle arrest in human HT-29 cells assessed as accumulation of cells at G0/G1 phase at 1 uM incubated for 24 hrs by RNase/PI staining based flow cytometry analysis (reference value: 50.206%); assay type: functional
[8] = test system: HT-29; test: Induction of cell cycle arrest in human HT-29 cells assessed as accumulation of cells at S phase at 1 uM incubated for 24 hrs by RNase/PI staining based flow cytometry analysis (reference value: 17.934 %); assay type: functional
[9] = test system: HT-29; test: Induction of cell cycle arrest in human HT-29 cells assessed as accumulation of cells at subG1 phase at 1 uM incubated for 24 hrs by RNase/PI staining based flow cytometry analysis (reference value: 1.798%); assay type: functional
[10] = test system: HT-29; test: Downregulation of TAB-182 protein expression in human HT-29 cells at 1 uM by immunostaining based confocal microscopic analysis; assay type: functional, cell-based
[11] = molecular target: T1, Catenin beta-1 (Homo sapiens) (UniProt P35222); test: Inhibition of beta-catenin phosphorylation in human HT-29 cells at 1 uM incubated for 72 hrs by Western blot analysis; assay type: cell-based
T1 sequence (whole entry): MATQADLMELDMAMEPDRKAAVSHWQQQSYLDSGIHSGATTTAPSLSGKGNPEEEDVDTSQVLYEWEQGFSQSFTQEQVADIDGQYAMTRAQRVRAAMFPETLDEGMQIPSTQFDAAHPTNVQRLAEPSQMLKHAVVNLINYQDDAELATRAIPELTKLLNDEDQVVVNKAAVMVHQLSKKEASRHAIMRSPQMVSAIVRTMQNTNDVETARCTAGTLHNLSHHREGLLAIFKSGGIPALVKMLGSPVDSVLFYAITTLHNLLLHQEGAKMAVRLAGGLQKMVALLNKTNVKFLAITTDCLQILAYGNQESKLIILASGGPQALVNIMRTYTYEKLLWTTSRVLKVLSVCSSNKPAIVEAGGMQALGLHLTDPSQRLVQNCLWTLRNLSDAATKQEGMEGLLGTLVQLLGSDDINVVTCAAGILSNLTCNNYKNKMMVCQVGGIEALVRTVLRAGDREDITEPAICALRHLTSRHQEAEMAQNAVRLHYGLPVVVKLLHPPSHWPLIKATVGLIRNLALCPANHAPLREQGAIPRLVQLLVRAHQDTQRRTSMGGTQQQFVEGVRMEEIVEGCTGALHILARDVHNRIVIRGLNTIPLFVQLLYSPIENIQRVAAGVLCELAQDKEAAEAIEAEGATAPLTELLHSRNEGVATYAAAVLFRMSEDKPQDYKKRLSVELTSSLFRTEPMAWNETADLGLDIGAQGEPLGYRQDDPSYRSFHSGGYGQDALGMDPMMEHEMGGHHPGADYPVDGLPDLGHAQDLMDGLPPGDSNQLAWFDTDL

[12] = test system: HT-29; test: Inhibition of AXIN-2 protein expression in human HT-29 cells at 1 uM incubated for 72 hrs by Western blot analysis; assay type: functional, cell-based
[13] = test system: HT-29; test: Inhibition of beta-catenin protein expression in human HT-29 cells at 1 uM incubated for 72 hrs by Western blot analysis; assay type: functional, cell-based
[14] = test system: HT-29; test: Inhibition of PI3K-p85 protein expression in human HT-29 cells at 1 uM incubated for 72 hrs by Western blot analysis; assay type: functional, cell-based
[15] = test system: HT-29; test: Inhibition of pan-AKT protein expression in human HT-29 cells at 1 uM incubated for 72 hrs by Western blot analysis; assay type: functional, cell-based
[16] = test system: HT-29; test: Induction of cell cycle arrest in human HT-29 cells assessed as accumulation of cells at S phase at 2 uM incubated for 24 hrs by RNase/PI staining based flow cytometry analysis (reference value: 17.934 %); assay type: functional
[17] = test system: HT-29; test: Induction of mitochondrial damage in human HT-29 cells assessed as increase in monomer formation at 2 uM incubated for 24 hrs by JC-1 staining based flow cytometry analysis; assay type: functional, cell-based
How it was run: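 HT-29 cells exposed 24 h to test agent at 1, 2 or 4 μM, then stained with JC-1. Flow cytometry scored the % of cells in JC-1 aggregate versus monomer populations. Treated groups were compared with untreated control by two-way ANOVA with Tukey's post hoc test.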

[18] = test system: HT-29; test: Induction of apoptosis in human HT29 cells assessed as increase in early apoptotic cells at 2 uM incubated for 24 hrs by annexin V/PI staining based flow cytometry analysis; assay type: functional, cell-based
How it was run: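 Annexin/PI double staining of HT-29 cells after 24 h exposure at 1, 2 or 4 μM. Flow cytometry gated early apoptotic, late apoptotic and necrotic populations, reported as % of cells. Comparison to untreated control used two-way ANOVA followed by Tukey's post hoc analysis.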

[19] = test system: HT-29; test: Induction of ROS generation in human HT-29 cells at 2 uM by CM-H2DCFDA fluorescent probe based flow cytometry analysis (reference value: 0.528%); assay type: functional
[20] = test system: HT-29; test: Induction of mitochondrial ROS generation in human HT-29 cells at 2 uM by MitoSOX red dye based flow cytometry analysis; assay type: functional, cell-based; how it was run: as §1
[21] = molecular target: T1, Catenin beta-1 (Homo sapiens); test: Inhibition of beta-catenin phosphorylation in human HT-29 cells at 2 uM incubated for 72 hrs by Western blot analysis; assay type: cell-based
[22] = molecular target: Glycogen synthase kinase-3 beta (Homo sapiens) (UniProt P49841); test: Inhibition of GSK3beta phosphorylation in human HT-29 cells at 2 uM incubated for 72 hrs by Western blot analysis; assay type: cell-based
[23] = test system: HT-29; test: Inhibition of AXIN-1 protein expression in human HT-29 cells at 2 uM incubated for 72 hrs by Western blot analysis; assay type: functional, cell-based
[24] = test system: HT-29; test: Inhibition of AXIN-2 protein expression in human HT-29 cells at 2 uM incubated for 72 hrs by Western blot analysis; assay type: functional, cell-based
[25] = test system: HT-29; test: Inhibition of beta-catenin protein expression in human HT-29 cells at 2 uM incubated for 72 hrs by Western blot analysis; assay type: functional, cell-based
[26] = test system: HT-29; test: Inhibition of PI3K-p85 protein expression in human HT-29 cells at 2 uM incubated for 72 hrs by Western blot analysis; assay type: functional, cell-based

Chain of Glycogen synthase kinase-3 beta (Homo sapiens) (P49841 whole entry, looked up): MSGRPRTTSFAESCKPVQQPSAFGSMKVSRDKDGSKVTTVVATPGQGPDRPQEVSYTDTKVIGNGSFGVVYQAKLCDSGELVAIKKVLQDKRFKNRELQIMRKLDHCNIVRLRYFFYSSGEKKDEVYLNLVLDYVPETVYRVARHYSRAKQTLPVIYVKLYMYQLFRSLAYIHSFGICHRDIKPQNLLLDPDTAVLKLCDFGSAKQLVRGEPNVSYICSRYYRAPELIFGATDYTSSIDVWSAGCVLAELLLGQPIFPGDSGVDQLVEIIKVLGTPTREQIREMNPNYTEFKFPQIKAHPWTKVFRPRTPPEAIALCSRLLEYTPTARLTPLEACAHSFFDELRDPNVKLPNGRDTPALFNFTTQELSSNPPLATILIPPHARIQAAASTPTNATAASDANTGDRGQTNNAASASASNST

**Q.** Which Activity [1] does the source give for COc1cccc(-n2c(SCCc3c[nH]c4ccccc34)nnc2-c2ccncc2)c1 here?
**A.** 2.668%

**Q.** What about the Activity [2] of the same compound?
**A.** Active

**Q.** What about the Activity [3] of the same compound?
**A.** Active

**Q.** And the inhibition [4]?
**A.** Active

**Q.** And the inhibition [5]?
**A.** Active

**Q.** What about the inhibition [6] of the same compound?
**A.** Active

**Q.** Which Activity [7] does the source give for COc1ccc(-n2c(SCCc3c[nH]c4ccccc34)nnc2-c2ccncc2)cc1 here?
**A.** 59.672%

**Q.** And the Activity [8]?
**A.** 9.899%

**Q.** What about the Activity [9] of the same compound?
**A.** 1.225%

**Q.** What about the Activity [10] of the same compound?
**A.** Active

**Q.** What about the inhibition [11] of the same compound?
**A.** Active

**Q.** And the inhibition [12]?
**A.** Active

**Q.** And the inhibition [13]?
**A.** Active

**Q.** And the inhibition [14]?
**A.** Active

**Q.** And the inhibition [15]?
**A.** Active

**Q.** Fc1ccccc1-n1c(SCCc2c[nH]c3ccccc23)nnc1-c1ccncc1 was tested. Which Activity [16] did it give?
**A.** 7.976%

**Q.** And the Activity [17]?
**A.** Active

**Q.** What about the Activity [18] of the same compound?
**A.** Active

**Q.** And the Activity [19]?
**A.** 1.526%

**Q.** What about the Activity [20] of the same compound?
**A.** Active

**Q.** What about the inhibition [21] of the same compound?
**A.** Active

**Q.** And the inhibition [22]?
**A.** Active

**Q.** What about the inhibition [23] of the same compound?
**A.** Active

**Q.** And the inhibition [24]?
**A.** Active

**Q.** And the inhibition [25]?
**A.** Active

**Q.** What about the inhibition [26] of the same compound?
**A.** Active

— ChEMBL document CHEMBL5257059, “Pyridine-Based 1,2,4-Triazolo-Tethered Indole Conjugates Potentially Affecting TNKS and PI3K in Colorectal Cancer” (ACS Med Chem Lett, 2023)
